TRPC6 activator – activates the mouse TRPC6 cation channel; HEK293-TRPC6 membrane potential dye fluorescence; stronger effect = higher value; B-score at 10 µM; Q61143; 310,000 compounds, 0.13% hits; AID 2550;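 active = B-score of the integrated fluorescence ratio above library mean plus 3 SD, and starting fluorescence ratio within library mean plus 5 SD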;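 also: higher score means more depolarization so channel activation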
Target sequence (Q61143 whole entry, looked up): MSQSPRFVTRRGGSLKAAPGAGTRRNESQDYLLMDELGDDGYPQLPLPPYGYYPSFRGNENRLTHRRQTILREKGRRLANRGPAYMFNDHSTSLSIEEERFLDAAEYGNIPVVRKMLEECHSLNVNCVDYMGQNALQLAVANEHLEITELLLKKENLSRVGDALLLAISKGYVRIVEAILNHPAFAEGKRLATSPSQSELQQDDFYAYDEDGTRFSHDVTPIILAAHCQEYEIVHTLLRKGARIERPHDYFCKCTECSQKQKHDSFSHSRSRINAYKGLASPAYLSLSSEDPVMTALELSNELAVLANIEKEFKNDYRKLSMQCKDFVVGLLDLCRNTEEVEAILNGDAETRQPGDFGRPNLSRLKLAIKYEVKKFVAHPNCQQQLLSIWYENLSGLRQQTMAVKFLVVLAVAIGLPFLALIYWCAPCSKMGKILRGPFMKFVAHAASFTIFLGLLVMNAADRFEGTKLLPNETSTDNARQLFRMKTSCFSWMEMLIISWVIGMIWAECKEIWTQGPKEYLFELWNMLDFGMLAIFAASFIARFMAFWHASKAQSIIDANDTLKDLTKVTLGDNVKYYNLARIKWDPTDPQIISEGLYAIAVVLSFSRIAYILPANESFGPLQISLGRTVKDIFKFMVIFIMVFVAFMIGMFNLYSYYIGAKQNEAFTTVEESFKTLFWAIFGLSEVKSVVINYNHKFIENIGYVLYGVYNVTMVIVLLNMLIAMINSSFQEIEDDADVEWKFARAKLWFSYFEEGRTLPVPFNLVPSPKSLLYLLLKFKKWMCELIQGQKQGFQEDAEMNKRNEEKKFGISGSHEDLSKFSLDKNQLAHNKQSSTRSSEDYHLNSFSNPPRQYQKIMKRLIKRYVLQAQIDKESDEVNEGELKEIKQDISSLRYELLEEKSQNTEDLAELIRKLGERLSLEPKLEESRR
TRPC6 inh – inhibitors of mouse TRPC6 channel. Q61143. HEK293-TRPC6, membrane potential dye, ACh-evoked depolarization; stronger effect = lower value. B-score at 10 µM. 310,000 compounds, 1.1% hits;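 active = B-score under library mean minus 3 SD, initial fluorescence not abnormally high, positive integrated signal ratio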;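 also: B-score derived from integrated fluorescence ratio over the kinetic read; more negative B-score means stronger inhibition of depolarization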
TRPC4 act – opens the mouse TRPC4 cation channel. B-score at 10 µM. AID 2237. Q9QUQ5. 310,000 compounds, 0.49% hits. HEK293 TRPC4beta/mu-opioid, Fluo4 calcium fluorescence; stronger effect = higher value;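 active = B-score above 5 SD of library B-scores, and initial fluorescence ratio not above library mean plus 5 SD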;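 also: positive B-score marks a calcium rise read as TRPC4 activation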
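Assay system: HEK293 cells stably co-expressing mouse TRPC4beta and mu-opioid receptor / Timing: Fluo4 dye loading 45 min at room temperature, 110 s recording / Signal: Fluo4 calcium-sensitive dye fluorescence, kinetic, 1 Hz baseline / Read-out: integrated baseline-normalised fluorescence ratio, converted to per-well B score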
TRPC4 potent – allosteric potentiators of mouse TRPC4 channel; HEK293 TRPC4beta/mu-opioid, DAMGO EC20, Fluo-4 Ca2+ flux; stronger effect = higher value; Q9QUQ5; 310,000 compounds, 0.42% hits; B-score at 10 µM; AID 2227;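 active = B-score of calcium response area above 5 SD of library B-scores, with initial fluorescence ratio within 5 SD of library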
TRPC4 inh – inhibitors of mouse TRPC4 channel. HEK293 TRPC4beta/mu-opioid, DAMGO-evoked Fluo4 calcium flux; stronger effect = lower value. B-score at 10 µM. 300,000 compounds, 0.39% hits. AID 2247;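 active = B-score over 3 SD under the library average, no early fluorescence shift, positive overall ratio signal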
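System: stable TRPC4beta/mu-opioid receptor HEK293 cells; Dosing: single-point compound dosing; Measured by: Fluo4 Ca2+ flux fluorescence; Read-out basis: per-well B score of integrated baseline-normalized Fluo4 ratio.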
TRPC4 sel inh 2 – mouse TRPC4 off-target activity of TRPC6 inhibitors, second screen; HEK293 TRPC4/MOR, membrane potential dye fluorescence; channel activated by saturating DAMGO dose; 920 compounds, 42% hits; inhibition, % at 10 µM; shares compounds with TRPC6 inh;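 active = compounds whose fluorescence signal differed from control wells by over 3 SD, either direction, in both duplicate plates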
TRPC4 spec – mouse TRPC4 off-target activity of TRPC6 inhibitors; activity change, negative = inhibition, % at 10 µM; shares compounds with TRPC6 inh; HEK293 TRPC4/mu-opioid, membrane potential fluorescence; 920 compounds, 61% hits;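 active = rise or fall in signal beyond 3 SD of buffer-only wells in both replicate plates, either sign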;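 also: integrated kinetic ratio of fluorescence range over baseline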
HEK293 MPD ctr 2-1 – parental HEK293 nonspecific activity of TRPC6 inhibitors, second screen; shares compounds with TRPC6 inh; parental HEK293 membrane potential dye fluorescence; maximal acetylcholine challenge after compound addition; signal change vs control, % at 10 µM; 920 compounds, 31% hits;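 active = membrane potential signal moving either way by over 3 SD of the maximum-effect control, in both duplicate plates, meaning non-specific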
HEK293 MPD ctr-1 – checks TRPC6 inhibitor effects in parental HEK293 cells. parental HEK293 membrane potential dye fluorescence. shares compounds with TRPC6 inh. membrane potential signal change, % at 10 µM. 920 compounds, 60% hits;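 active = membrane potential signal shifting up or down by more than 3 SD of buffer-only wells, on both duplicate plates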
HEK293 MPD ctr-2 – counter-screen for TRPC6 modulators: effect in parental HEK293 cells; membrane potential signal change, % at 10 µM; 2,400 compounds, 51% hits; shares compounds with TRPC6 inh; membrane potential dye fluorescence;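 active = membrane potential signal moves up or down beyond 5 SD from buffer-only wells, on both duplicate plates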
HEK293 MPD ctr 2-2 – parental HEK293 nonspecific activity of TRPC6 modulators, second screen. 2,400 compounds, 14% hits. inhibition, % at 10 µM. membrane potential dye fluorescence; after compound, maximal acetylcholine stimulation. AID 488926. shares compounds with TRPC6 inh;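 active = membrane potential signal drops by more than 5 SD from the mean control signal, in both duplicate plates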
TRPC4/MOR mod – mouse TRPC4 off-target activity of TRPC6 modulators | shares compounds with TRPC6 inh | HEK293 TRPC4/mu-opioid, membrane potential fluorescence | percent change from control (negative = decrease, positive = increase), % at 10 µM | 2,400 compounds, 69% hits | AID 488927;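 active = membrane potential signal moved up or down beyond 5 SD of buffer control wells, in both duplicate plates, actives on both sides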
TRPC4 ctr inh 2 – second check of whether TRPC6 modulators also affect mouse TRPC4 | 2,400 compounds, 55% hits | HEK293 TRPC4/mu-opioid, membrane potential dye fluorescence; stimulated with maximal-effect DAMGO | AID 488928 | inhibition, % at 10 µM | shares compounds with TRPC6 inh;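 active = drop in membrane potential signal beyond 5 SD of the control wells in both duplicate plates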;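 also: TRPC4 counter screen for TRPC6 hits run under conditions tuned for TRPC6 not TRPC4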
TRPC6 block conf – confirmation of mouse TRPC6 inhibitors; shares compounds with TRPC6 inh; HEK293-TRPC6, membrane potential dye, ACh-evoked depolarization; inhibition, % at 10 µM; 3,300 compounds, 43% hits;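 active = fluorescence ratio falls more than 5 SD below the full-stimulation control mean, in both duplicate runs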;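 also: integrated fluorescence ratio of peak minus minimum over baseline after agonist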
TRPC6 act confirm – confirmation of mouse TRPC6 activators; shares compounds with TRPC6 inh; HEK293-TRPC6 membrane potential dye fluorescence, FDSS; activation, % at 10 µM; 2,800 compounds, 11% hits;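 active = ratio signal rise beyond 5 SD above unstimulated control wells' mean, seen in both duplicate runs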
Numbers stand for hits; 0 = inactive; - = no result shown. Rows were chosen to be rich in hits. Some 2.3% of all compounds tested hit in one or more screens of this group.

SMILES	TRPC6 activator	TRPC6 inh	TRPC4 act	TRPC4 potent	TRPC4 inh	HEK293 MPD ctr-2	HEK293 MPD ctr 2-2	TRPC4/MOR mod	TRPC4 ctr inh 2	TRPC6 block conf	TRPC6 act confirm	others
O=C(C[n+]1cc(-c2ccc(Cl)cc2)n2c1CCC2)N1c2ccccc2Sc2ccccc21	0	-6.2	0	0	0	0	58%	-10%	0	73%	0
CCN(CC)CCCN(C(=O)c1ccco1)c1nc(-c2ccc(Cl)cc2)cs1	0	-7.5	0	0	0	-	-	-	-	60%	0	TRPC4 sel inh 2=26%;TRPC4 spec=-13%;HEK293 MPD ctr 2-1=0;HEK293 MPD ctr-1=-154%
CCn1c2c(c(=N)c3ccccc31)CCC2	0	-11	0	0	0	-	-	-	-	72%	0	TRPC4 sel inh 2=68%;TRPC4 spec=-34%;HEK293 MPD ctr 2-1=-12%;HEK293 MPD ctr-1=-593%
CCOC(=O)c1c(NC(=O)COC(=O)CCOc2ccc(C)cc2)sc(C(=O)N(C)C)c1C	14	0	0	0	0	480%	0	44%	66%	0	0
Cc1ccc(-c2cc3cccc[n+]3cc2-c2ccc(C)cc2)cc1	0	-5.8	0	0	0	-134%	0	-20%	29%	60%	0
c1ccc(Cn2c(CNc3nc4ccccc4n3CCN3CCCCC3)nc3ccccc32)cc1	0	-6.7	0	0	0	-	-	-	-	0	0	TRPC4 sel inh 2=59%;TRPC4 spec=11%;HEK293 MPD ctr 2-1=284%;HEK293 MPD ctr-1=6.9%
C/C(=N\NC(=O)c1ccccc1NC(=O)c1ccc(Cl)cc1)c1ccncc1	0	0	0	0	0	-	-	-	-	-	-
CCN(CC)C(=O)Cn1c(=O)c2ccccc2n2c(=S)sc(-c3cccc(C)c3)c12	0	0	0	0	0	-	-	-	-	-	-
Fc1cccc(CCN2CCNC[C@@H]2Cc2ccccc2)c1	0	-5.4	0	0	0	0	0	0	39%	0	0
CCCn1c(=O)c2ccccc2n2c(SCCOc3ccc(OC)cc3)nnc12	0	0	0	0	0	-	-	-	-	-	-
CCN(CC)CCn1c(NC(=O)c2ccccc2O)nc2ccccc21	0	-12	0	0	0	-	-	-	-	88%	0	TRPC4 sel inh 2=20%;TRPC4 spec=-26%;HEK293 MPD ctr 2-1=3.5%;HEK293 MPD ctr-1=-336%
Cc1sc2cc3c(c(C(=O)c4ccccc4)[n+]2c1C)-c1cccc2cccc-3c12	0	-8.6	0	0	-6	-	-	-	-	0	0	TRPC4 sel inh 2=0;TRPC4 spec=-28%;HEK293 MPD ctr 2-1=0;HEK293 MPD ctr-1=-502%
CCCCOc1ccc(S(=O)(=O)N2CCCCCC2)cc1	0	-5.6	0	0	0	0	0	0	0	46%	0
CCCCCCCCCn1c2c(c(=N)c3c1CCC3)CCC2	0	-6.3	0	0	0	-169%	0	-21%	36%	0	0
Oc1ccccc1Oc1ncc(Br)c(Cl)n1	0	0	0	0	0	-	-	-	-	-	-
COc1ccc(C(CNC(=O)c2ccc(Cl)c(NC(=O)c3cccs3)c2)N2CCCC2)cc1 (stereo not drawn)	0	-6.05	0	0	0	105.5%	0	0	63.5%	42.5%	-
CCCCc1cc(=O)oc2cc(C)cc(OCC(=O)Nc3ccccn3)c12	0	0	0	0	0	-	-	-	-	-	-
CC1(c2ccc(OC(F)F)cc2)NC(=O)N(CC(=O)Nc2ccc(F)cc2)C1=O (stereo not drawn)	0	0	0	0	0	-	-	-	-	-	-
O=C(CCCn1c(=O)[nH]c2ccccc2c1=O)NC1CCCCCC1	0	0	0	0	0	-	-	-	-	-	-
Cc1ccc2c(c1)N(CC(=O)NCCCN1CCN(C)CC1)C(=O)CO2	0	0	0	0	0	-	-	-	-	-	-
COc1cc(C(=O)Nc2ccc(NC(=O)c3cccc(Cl)c3)nc2)cc(OC)c1OC	0	-5.4	0	0	0	0	0	0	0	0	0
Cc1onc(-c2c(Cl)cccc2Cl)c1NC(=O)NN(C)C	0	0	0	0	0	-	-	-	-	-	-
Cc1nc(NCCCn2ccnc2)c2ccccc2n1	0	-7.7	0	0	0	-237%	61%	-38%	38%	52%	0
OC(CC#CCN1CCCC1)(c1ccccc1)c1ccccc1	0	-5.3	0	0	0	114%	63%	15%	0	65%	-
Oc1ccccc1Oc1ncc(Br)c(N2CCOCC2)n1	0	-7.2	0	0	0	-	-	-	-	0	0	TRPC4 sel inh 2=0;TRPC4 spec=0;HEK293 MPD ctr 2-1=0;HEK293 MPD ctr-1=0
SMILES	TRPC6 activator	TRPC6 inh	TRPC4 act	TRPC4 potent	TRPC4 inh	HEK293 MPD ctr-2	HEK293 MPD ctr 2-2	TRPC4/MOR mod	TRPC4 ctr inh 2	TRPC6 block conf	TRPC6 act confirm	others
Cc1ccc2cc(C=O)c(N3CCOCC3)nc2c1C	0	0	0	0	0	-	-	-	-	-	-
COc1ccc(-c2csc(N(CCCN(C)C)C(=O)c3ccc(C)cc3)n2)cc1	0	-6.49	0	0	0	0	0	0	81.5%	56.0%	0
N/C(=N\OC(=O)c1ccco1)c1cccc(Br)c1	0	0	0	0	0	-	-	-	-	-	-
CCCCc1n[nH]c(=S)n1Cc1ccc(C)cc1	0	0	0	0	0	-	-	-	-	-	-
OCCNc1nc(Nc2ccccc2)nc(Nc2ccccc2)n1	0	0	0	0	0	-	-	-	-	-	-
O=C(COC(=O)c1ccc([N+](=O)[O-])cc1Cl)Nc1cccnc1Cl	0	0	0	0	0	-	-	-	-	-	-
COc1ccc(CN2CCN(Cc3ccccc3F)CC2)cc1OC	0	0	0	0	0	-	-	-	-	-	-
CN(C)C/C=C/C(O)(c1ccccc1)c1ccccc1	0	-7.59	0	0	0	-	-	-	-	60.6%	0	TRPC4 sel inh 2=0;TRPC4 spec=0;HEK293 MPD ctr 2-1=0;HEK293 MPD ctr-1=1.3%
Cc1ccccc1C(=O)NC(=S)NC1CCSC1=O (stereo not drawn)	0	0	0	0	0	-	-	-	-	-	-

Source: PubChem
